Paper PMC10928850 (RSC Advances, 2024)
In brackets after ≈: the same amount, converted by molar mass.

Experiments:
[1] = target: acetylcholinesterase (AChE) (Homo sapiens, UniProt P22303); assay: Acetylcholinesterase inhibition, Ellman's method; format: biochemical; settings: for AChE Inhibition (%): at the same concentration, mean ± SE, three replicates
β-glucosidase = assay: β-Glucosidase enzyme inhibition; format: biochemical; settings: mean ± SE, three replicates; for β-Glucosidase Inhibition (%): at the same concentration
proteinase (trypsin) = assay: Anti-arthritic: proteinase inhibitory activity; format: biochemical; settings: at the same concentration; mean ± SE, three replicates
Iron reducing power = settings: mean ± SE, three replicates
Method in brief: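 Reducing power was measured by the Oyaizu method and expressed in μg mL−1, with ascorbic acid as the standard.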

[2] = DPPH radical scavenging activity; settings: mean ± SE, three replicates
[3] = Total antioxidant capacity; settings: mean ± SE, three replicates
[4] = ABTS radical scavenging assay; settings: at equal concentrations; mean ± SE, three replicates
[5] = test system: human lung (A549) cancer cell line; assay: MTT cytotoxicity, lung cancer A549; format: cell-based; settings: A549, 48 h, read-out: IC50 Lung cancer (A549)
Method in brief: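 Human lung A549 cells, run alongside Caco-2 colon cancer and normal WI-38 lung cells, were exposed to test compound. Viability was read by MTT, with optical density at 590. IC50 and percentage growth inhibition were computed with IC50 calculation software.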

[6] = test system: normal lung (WI-38) cell line; assay: MTT cytotoxicity, normal lung WI-38; format: cell-based; settings: Homo sapiens, WI-38, 48 h, read-out: IC50 Normal lung (WI-38)
[7] = test system: bovine serum albumin (BSA); assay: Anti-arthritic: inhibition of protein denaturation; settings: inhibitory effect, at the same concentration; mean ± SE, three replicates
[8] = test system: human colon (Caco-2) cancer cell line; assay: MTT cytotoxicity, colon cancer Caco-2; format: cell-based; settings: for IC50: Homo sapiens, Caco-2, 48 h, read-out: IC50 Colon cancer (Caco-2); for Therapeutic index (TI) Colon cancer (Caco-2): IC50 on the normal cells (WI-38)/IC50 on the cancer cells (Caco-2)
α-glucosidase = α-glucosidase (Saccharomyces cerevisiae, UniProt P53341); assay: α-Glucosidase enzyme inhibition; format: biochemical; settings: at the same concentration; mean ± SE, three replicates
α-glucosidase enzyme = assay: Electrophoretic α-glucosidase pattern; format: biochemical; settings: enzyme treated at concentration equivalent to IC50
α-amylase = target: T1, α-amylase (Sus scrofa, UniProt P00690); assay: α-Amylase enzyme inhibition; format: biochemical; settings: at the same concentration; mean ± SE, three replicates
T1 sequence (P00690 16-511): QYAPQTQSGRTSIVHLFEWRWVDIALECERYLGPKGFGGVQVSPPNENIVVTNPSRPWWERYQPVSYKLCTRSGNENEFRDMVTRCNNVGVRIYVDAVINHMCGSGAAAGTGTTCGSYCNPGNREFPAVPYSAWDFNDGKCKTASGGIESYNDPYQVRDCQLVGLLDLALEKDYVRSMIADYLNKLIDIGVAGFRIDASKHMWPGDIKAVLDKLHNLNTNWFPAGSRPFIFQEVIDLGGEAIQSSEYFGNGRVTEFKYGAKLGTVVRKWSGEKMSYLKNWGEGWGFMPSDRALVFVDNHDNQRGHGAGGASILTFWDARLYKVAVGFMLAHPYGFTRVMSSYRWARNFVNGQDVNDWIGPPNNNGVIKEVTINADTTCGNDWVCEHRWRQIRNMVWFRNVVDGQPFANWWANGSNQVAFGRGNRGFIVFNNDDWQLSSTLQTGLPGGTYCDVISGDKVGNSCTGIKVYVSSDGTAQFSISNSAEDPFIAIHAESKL

Chain of acetylcholinesterase (AChE) (P22303 32-614, species assumed): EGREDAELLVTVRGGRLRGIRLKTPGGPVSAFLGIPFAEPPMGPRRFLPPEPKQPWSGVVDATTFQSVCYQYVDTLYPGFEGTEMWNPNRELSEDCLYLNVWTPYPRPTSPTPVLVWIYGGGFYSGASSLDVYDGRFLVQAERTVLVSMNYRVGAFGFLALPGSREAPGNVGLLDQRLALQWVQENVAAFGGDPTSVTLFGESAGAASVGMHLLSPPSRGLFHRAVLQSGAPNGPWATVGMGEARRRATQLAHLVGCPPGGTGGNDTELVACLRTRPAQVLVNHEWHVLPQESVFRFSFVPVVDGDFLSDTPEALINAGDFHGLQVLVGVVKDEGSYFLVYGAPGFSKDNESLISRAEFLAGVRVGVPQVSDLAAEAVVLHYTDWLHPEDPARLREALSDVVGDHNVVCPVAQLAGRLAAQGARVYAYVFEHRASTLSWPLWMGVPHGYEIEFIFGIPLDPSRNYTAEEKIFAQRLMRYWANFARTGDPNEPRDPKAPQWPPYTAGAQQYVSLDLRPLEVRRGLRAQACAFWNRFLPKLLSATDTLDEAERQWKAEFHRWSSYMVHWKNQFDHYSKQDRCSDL
Chain of α-glucosidase (P53341 whole entry): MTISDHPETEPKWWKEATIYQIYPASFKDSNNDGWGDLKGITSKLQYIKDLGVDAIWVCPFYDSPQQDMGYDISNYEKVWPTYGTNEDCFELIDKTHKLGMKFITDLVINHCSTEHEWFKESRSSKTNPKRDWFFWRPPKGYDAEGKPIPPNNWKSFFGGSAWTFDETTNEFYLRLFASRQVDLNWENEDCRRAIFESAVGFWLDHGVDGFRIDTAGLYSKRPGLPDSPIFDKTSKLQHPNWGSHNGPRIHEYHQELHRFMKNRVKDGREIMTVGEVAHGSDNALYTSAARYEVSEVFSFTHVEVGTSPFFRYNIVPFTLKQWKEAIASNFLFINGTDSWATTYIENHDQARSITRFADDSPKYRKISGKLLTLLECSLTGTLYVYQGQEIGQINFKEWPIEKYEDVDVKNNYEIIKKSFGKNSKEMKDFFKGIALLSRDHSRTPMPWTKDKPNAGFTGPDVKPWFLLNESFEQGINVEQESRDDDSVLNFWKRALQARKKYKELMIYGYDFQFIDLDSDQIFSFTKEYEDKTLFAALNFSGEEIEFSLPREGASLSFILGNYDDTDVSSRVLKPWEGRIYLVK

SMILES	IC50 [1]	AChE Inhibition (%) [1]	β-Glucosidase Inhibition (%) (β-glucosidase)	β-Glucosidase IC50 (β-glucosidase)	Anti-arthritic activity: Inhibition of proteinase (%) (proteinase (trypsin))	Antioxidant activity IRP (Iron reducing power)	Scavenging activity DPPH IC50 [2]	Antioxidant activity TAC [3]	Scavenging activity ABTS (%) [4]	IC50 [5]	IC50 [6]	Anti-arthritic activity: Proteinase denaturation (%) [7]	IC50 [8]	Therapeutic index (TI) Colon cancer (Caco-2) [8]	α-Glucosidase Inhibition (%) (α-glucosidase)	α-glucosidase band (45 KDa) Qty (Band Quantity) (α-glucosidase enzyme)	α-Amylase Inhibition (%) (α-amylase)
COc1ccc(Nc2nn3c(-c4ccccc4)ccnc3c2C(=O)Nc2ccccc2)cc1 [12a]	7.67 mM	14.92 ± 0.02%	7.67 ± 0.01%	6470 ± 10 µg/mL	14.91 ± 0.03%	17.29 ± 0.04 µg/mL	19.63 ± 0.04 µg/mL	30.58 ± 0.07 mg gallic acid per g	25.28 ± 0.06%	47.8 µg/mL (≈ 110 µM)	134 µg/mL (≈ 308 µM)	16.24 ± 0.04%	38.1 µg/mL (≈ 87.6 µM)	3.5			
COc1ccc(Nc2nn3c(-c4ccccc4)ccnc3c2C(=O)Nc2ccc(Cl)cc2)cc1 [12b]	6.7 mM	16.00 ± 0.04%	9.66 ± 0.02%	5180 ± 10 µg/mL	16.25 ± 0.04%	17.97 ± 0.04 µg/mL	18.33 ± 0.04 µg/mL	31.27 ± 0.07 mg gallic acid per g	28.23 ± 0.06%	40.5 µg/mL (≈ 86.3 µM)	305 µg/mL (≈ 649 µM)	17.55 ± 0.04%	29.8 µg/mL (≈ 63.3 µM)	10.24			
C[C@H]1O[C@H](O[C@H]2[C@H](O)[C@@H](O)[C@@H](O[C@H]3[C@H](O)[C@@H](O)C(O)O[C@@H]3CO)O[C@@H]2CO)[C@H](O)[C@@H](O)[C@@H]1N[C@H]1C=C(CO)[C@@H](O)[C@H](O)[C@H]1O (stereo partly shown) [Acarbose]			47.70 ± 0.01%	1070 ± 10 µg/mL											55.45 ± 0.01%	completely decreasing the protein band	65.95 ± 0.01%
O=C1O[C@H]([C@@H](O)CO)C(O)=C1O [Ascorbic acid, reference compound]							4.05 ± 0.01 µg/mL		39.09 ± 0.09%								
O=C(O)Cc1ccccc1Nc1c(Cl)cccc1Cl [Diclofenac sodium, reference compound]					41.88 ± 0.09%												
COc1cccc2c1C(=O)c1c(O)c3c(c(O)c1C2=O)C[C@@](O)(C(=O)CO)C[C@@H]3O[C@H]1C[C@H](N)[C@H](O)[C@H](C)O1 [Doxorubicin, reference compound]										31.3 µg/mL (≈ 57.6 µM)	76 µg/mL (≈ 140 µM)		28.4 µg/mL (≈ 52.3 µM)	2.67			
